Results filed as inconclusive are left out.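 How the source made its calls, unless noted: active means cell viability at or below a set limit in both duplicate runs, the limit being the all-compound median minus 4 SD (cut at about 23% in these data, passing the limit was not always enough); inconclusive means no clear call, values can overlap the other calls; inactive means the rest.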
Assays:
[1] = OD615 S. cerevisiae growth inhibition, permissive medium, pilot counter-assay, permissive growth control for S. cerevisiae lifespan shortening project (AID 705;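 active means growth inhibition above 25% in both replicates, a cutoff set 3 SD above the mean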); conditions: OD615, 24 h, at 10 µM, stronger effect = higher value
Outline: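 Material: engineered DeaD yeast; compound dosing: one dose 10 µM, DMSO 0.25% final; measure: yeast growth inhibition indicated by reduced 24 h OD615; detection: OD615 turbidity read; incubation: cells pre-grown 4 h, then 24 h compound exposure, 30 °C humidified; medium: permissive synthetic complete medium with raffinose and galactose carbon sources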

[2] = Restrictive medium S. cerevisiae growth inhibition, OD615, pilot screen of yeast lifespan reduction project, restrictive growth control (AID 706;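 active means growth inhibition above a set limit, 3 SD over mean compound inhibition, in both replicates, cut at about 43% in these data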;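 further: modified DeaD lifespan yeast strain shifted to restrictive glucose medium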); conditions: OD615, 48 h, at 10 µM, stronger effect = higher value
Outline: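 material = engineered S. cerevisiae DeaD strain | medium = glucose-based CSMM-D restrictive medium | times = 4 h pre-incubation, 48 h exposure at 30 °C | technique = OD615 absorbance reading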

[3] = viability gain of MRP-1-high H69AR cells under doxorubicin, pilot screen, MRP-1 activator project, CellTiter-Glo, duplicate (AID 807;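 active means viability increase at or above a cutoff of the median across tested compounds plus 3 SD, cut at about 8.5% in these data, passing the limit was not always enough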;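 further: compound pretreatment 18-22 h then 72 h combined with doxorubicin; 0% = doxorubicin alone and 100% = vehicle without doxorubicin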); conditions: H69AR viability with doxorubicin, CellTiter-Glo luminescence; at 10 µM; stronger effect = higher value
[4] = growth suppression of beta-catenin knockout HCT116, pilot screen, human colon tumor cells (AID 823); conditions: CellTiter-Glo, 60 h, at 10 µM, stronger effect = lower value;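 further: 0% = wells killed by 20 µM Hyamine and 100% = untreated DMSO cell wells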
[5] = growth suppression of PTEN-deleted HCT116, pilot screen, cell-based, HCT116 clonal line, CellTiter-Glo (AID 824;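 active means viability at or below 27.92% in each of two runs, the all-compound median minus 4 SD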;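 further: 0% = 20 µM Hyamine control and 100% = vehicle cell control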); conditions: 60 h, at 10 µM, stronger effect = lower value
[6] = inhibitors of the yeast RAM network, pilot screen, dse1pr::URA3 reporter, 5-FOA selection (AID 869;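 active means inhibition over a set limit, the all-compound mean plus 3 SD, in both replicate runs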;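 further: 0% = DMSO wells with no growth and 100% = 10 µM 1-NA-PP1 with full growth; RAM network block rescues cells from 5-FOA so hits raise OD615 growth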); conditions: S. cerevisiae dse1pr::URA3 5-FOA growth, OD615, 2 d; at 10 µM; stronger effect = higher value; strain carries analog-sensitive mutant Cbk1 kinase
[7] = RAM signaling pathway blockade in yeast – S. cerevisiae, Pdr1DBD-CYC8 efflux-inhibited sensitized strain, primary screen (AID 1298;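 active means RAM network inhibition above 8.4% in each of two replicates, 3 SD over the compound average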;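 further: 0% = DMSO untreated cells without growth and 100% = 10 µM 1-NA-PP1 full growth; higher means more yeast growth rescued from 5-FOA killing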); conditions: S. cerevisiae cbk1-as DSE1-URA3 strain, 5-FOA growth OD615, 2 d; at 50 µM; stronger effect = higher value

CC(C)c1ccc(NC(=O)c2cnn(-c3ccccc3)c2NC(=O)c2ccco2)cc1
inactive: growth inhibition [1] -2.46% | growth inhibition [2] 0.43% | viability increase [3] -4.1% | viability [4] 89.7% | viability [5] 85.6% | inhibition [6] 1.9% | RAM network inhibition [7] 5.45%

Cc1ccc(S(=O)(=O)N(CC(=O)N2CCCC2)C2CCCCC2)cc1
inactive: growth inhibition [1] -1.14% | growth inhibition [2] 10.9% | viability increase [3] -1.79% | viability [4] 99% | viability [5] 95% | inhibition [6] 0.685% | RAM network inhibition [7] 2.21%

CCOCCCNC(=O)CN1C(=O)CSc2ccccc21
inactive: growth inhibition [1] -18.9% | growth inhibition [2] -6.29% | viability increase [3] -0.22% | viability [4] 101% | viability [5] 98.9% | inhibition [6] 1.49% | RAM network inhibition [7] 2.6%

O=C1CCCCC(=O)N(c2ccccc2)c2ccccc21
inactive: growth inhibition [1] -9.64% | growth inhibition [2] -15% | viability increase [3] -3.3% | viability [4] 95.9% | viability [5] 95.6% | inhibition [6] 1.74% | RAM network inhibition [7] 5.34%

O=C(NCCCc1ccccc1)C1CCN(c2nnc(-n3cccc3)s2)CC1
inactive: growth inhibition [1] -1.03% | growth inhibition [2] 0.98% | viability increase [3] 3.79% | viability [4] 93.3% | viability [5] 97% | inhibition [6] 0.175% | RAM network inhibition [7] 5.38%

Cn1nc(-c2ccc(Cl)cc2)c2cc(C(=O)NCc3ccco3)sc21
inactive: growth inhibition [1] -1.08% | growth inhibition [2] -3.58% | viability increase [3] -7.27% | viability [4] 59.6% | viability [5] 47% | inhibition [6] 2.54% | RAM network inhibition [7] 5.89%

CC1CN(CCC(=O)Nc2ccc3c(c2)CCC3)CC(C)O1 (stereo unspecified)
inactive: growth inhibition [1] -3.75% | growth inhibition [2] -3.82% | viability increase [3] -0.55% | viability [4] 97.5% | viability [5] 93% | inhibition [6] 0.995% | RAM network inhibition [7] 6.16%

O=C(CCS(=O)(=O)c1cccc2nonc12)NCCc1ccccc1
inactive: growth inhibition [1] -9.93% | growth inhibition [2] -23.2% | viability increase [3] -3.1% | viability [4] 103% | viability [5] 99.1% | inhibition [6] 4.24% | RAM network inhibition [7] 5.03%

CCCCOc1ccccc1C1C(C(=O)OC)=CN(CC)C=C1C(=O)OC
inactive: growth inhibition [1] -6.49% | growth inhibition [2] 0.595% | viability increase [3] -5.35% | viability [4] 73.8% | viability [5] 70.9% | inhibition [6] 3.23% | RAM network inhibition [7] 6.73%

O=C1NCCCC1C(=O)N1CCN(C(c2ccccc2)c2ccccc2)CC1 (stereo unspecified)
inactive: growth inhibition [1] 6.11% | growth inhibition [2] 11.2% | viability increase [3] 1% | viability [4] 98.5% | viability [5] 94.3% | inhibition [6] 0.65% | RAM network inhibition [7] 7.67%

Cc1ccc(NC(=O)C2CCCN2S(=O)(=O)c2ccc3c(c2)CCC(=O)N3)cc1Cl (stereo unspecified)
inactive: growth inhibition [1] -9.43% | growth inhibition [2] 8.74% | viability increase [3] 3.52% | viability [4] 81.8% | viability [5] 85.8% | inhibition [6] 2.66% | RAM network inhibition [7] 3.45%

Cc1nc(SCC(=O)NCc2ccco2)c2oc3ccccc3c2n1
inactive: growth inhibition [1] -0.535% | growth inhibition [2] 1.3% | viability increase [3] -2.69% | viability [4] 95.2% | viability [5] 94% | inhibition [6] 0.86% | RAM network inhibition [7] 2.53%

COc1ccc(C2CC(C(F)(F)F)n3ncc(C(=O)O)c3N2)cc1OC (stereo unspecified)
inactive: growth inhibition [1] -0.77% | growth inhibition [2] -3% | viability increase [3] 0.06% | viability [4] 97.2% | viability [5] 97.9% | inhibition [6] 0.23% | RAM network inhibition [7] -0.41%

COc1ccc(OC)c(NC(=O)c2c(NC(=O)CNCc3ccco3)sc3c2CCC3)c1
inactive: growth inhibition [1] -0.125% | growth inhibition [2] -0.495% | viability increase [3] -3.56% | viability [4] 95.8% | viability [5] 88.2% | inhibition [6] 1.28% | RAM network inhibition [7] 7.95%

N#CCCn1c(C(C#N)(CCC#N)CCC#N)nc2ccccc21
inactive: growth inhibition [1] 5.8% | growth inhibition [2] 5.04% | viability increase [3] -0.72% | viability [4] 96.5% | viability [5] 99.4% | inhibition [6] 1.6% | RAM network inhibition [7] 1.63%

COc1ccc(CNc2ccc3cn[nH]c3c2)c(OC)c1OC
inactive: growth inhibition [1] -1.74% | growth inhibition [2] 1.43% | viability increase [3] -2.25% | viability [4] 74.7% | viability [5] 79.7% | inhibition [6] -0.465% | RAM network inhibition [7] 9.01%

CC(C)OC(=O)CSc1nnc(-c2ccc(Cl)cc2)n1N
inactive: growth inhibition [1] -3.53% | growth inhibition [2] -8.84% | viability increase [3] -0.58% | viability [4] 97.2% | viability [5] 95.7% | inhibition [6] 2.38% | RAM network inhibition [7] 5.48%

CCOc1ccc(C(F)(F)F)cc1NC(C)=O
inactive: growth inhibition [1] -6.15% | growth inhibition [2] -9.57% | viability increase [3] -3.24% | viability [4] 90.4% | viability [5] 90.3% | inhibition [6] 0.62% | RAM network inhibition [7] 3.29%

CCOC(=O)C1CCCN(C(=O)c2cn(C)c3ccc(S(=O)(=O)N(C)C)cc3c2=O)C1 (stereo unspecified)
inactive: growth inhibition [1] -5.1% | growth inhibition [2] -1.87% | viability increase [3] 0.59% | viability [4] 97.8% | viability [5] 105% | inhibition [6] 0.48% | RAM network inhibition [7] 6.85%

Cn1c(C(=O)NCCCN2CCOCC2)cc2c(=O)n(C)c3ccccc3c21
inactive: growth inhibition [1] 0.23% | growth inhibition [2] -0.345% | viability increase [3] -4.09% | viability [4] 100% | viability [5] 91.5% | inhibition [6] 1.67% | RAM network inhibition [7] -0.72%

COc1cc2[nH]c(=O)n(CCC(=O)NC3CCN(Cc4ccccc4)CC3)c(=O)c2cc1OC
inactive: growth inhibition [1] -0.585% | growth inhibition [2] -8.45% | viability increase [3] -1.84% | viability [4] 101% | viability [5] 94.3% | inhibition [6] 2.09% | RAM network inhibition [7] -0.53%

Cc1c(C(=O)Nc2ccncc2)sc2nc(-c3ccccc3)cn12
inactive: growth inhibition [1] 0.39% | growth inhibition [2] 9.21% | viability increase [3] 2.2% | viability [4] 89.2% | viability [5] 89.2% | inhibition [6] 0.99% | RAM network inhibition [7] -1.99%

Cc1ccc(OS(=O)Nc2cccc3nccnc23)cc1 (stereo unspecified)
inactive: growth inhibition [1] 1.61% | growth inhibition [2] 13.2% | viability increase [3] -4.19% | viability [4] 56.8% | viability [5] 55% | inhibition [6] 1.72% | RAM network inhibition [7] 2.2%

Source: PubChem BioAssay
